HUVEC inhibit: inhibitors of human endothelial cell proliferation; HUVEC proliferation, CellTiter-Glo luminescence, 72 h; hits give low values; viability, % at 10 µM (by protocol); 86,000 compounds, 1.1% hits;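 active = viability at or below 30%; inactive = viability above 30%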;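 note: 100% = median luminescence of DMSO-only cell control wells on each plate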
HCT116 PTEN-null: growth suppressors of cells with PTEN tumor suppressor deletion; AID 827; 140,000 compounds, 1.2% hits; HCT116 PTEN-null viability, CellTiter-Glo, 60 h; hits give low values; viability, % at 10 µM;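 active = viability at or below a set limit, 4 SD under the median of all tested compounds, cut at about 3.7% in these data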;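 note: PTEN knockout HCT116 line with beta catenin targeted HCT116 as companion control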
H69AR inhibit: growth inhibitors of human H69AR lung tumor cells; viability, % at 10 µM; H69AR lung tumor viability, ATP luminescence, 72 h; hits give low values; 85,000 compounds, 6% hits; AID 598;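 active = viability at or below 40%; inactive = viability above 40%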;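 note: multidrug resistant small cell line overexpressing MRP-1 efflux transporter; 100% = mean luminescence of untreated control wells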
Lung fibro prol: blocks proliferation of human lung fibroblasts | viability, % at 10 µM | 85,000 compounds, 1.1% hits | AID 719 | LL 47 human lung fibroblast viability, ATP luminescence; hits give low values;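 active = viability at or below 50% in the single dose screen; inactive = viability above 50%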;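 note: compound exposure lasted 72 h before the ATP readout; 100% = median luminescence of untreated cell-only wells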
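Test system: LL 47 human lung fibroblasts / Quantity: 1,150 cells in each well / Medium: IMEM growth medium with 15% fetal bovine serum / Incubation: 72 h compound exposure at 37 °C after overnight plating / Detection: CellTiter-Glo luminescence measuring cellular ATP / Read-out: % viability versus median cells-only luminescence / Benchmarks: cell-only wells, no compound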
bCat KO growth: beta-catenin-lacking colon tumor cell growth suppression; HCT116 beta-catenin knockout viability, CellTiter-Glo, 60 h; hits give low values; viability, % at 10 µM; 140,000 compounds, 1.5% hits; AID 818;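 active = viability at or under a set limit, the compound median less 4 SD, cut at about 6% in these data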;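 note: 0% = Hyamine 1622 control at 20 µM and 100% = untreated cell control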
* marks the source's active call; other numbers are inactive results; . = no result shown. Only a selection was taken, and hits are over-represented in it overall.

SMILES | HUVEC inhibit | HCT116 PTEN-null | H69AR inhibit | Lung fibro prol | bCat KO growth
Cc1cc(/C=C(\C#N)C(=O)NCc2cccs2)c(C)n1-c1ccccc1F | 94.4 | 73.8 | 96.0 | 67.4 | 80.3
CC1=C(C)CS(=O)N(c2ccc(S(N)(=O)=O)cc2)C1 (stereo not drawn) | 95.0 | 98.8 | 12.4* | 69.0 | 92.6
Cc1cc(Cn2ccnc2)c(C)cc1Cn1ccnc1 | 91.5 | 85.5 | 91.4 | 100.4 | 86.4
CCCCN(Cc1cc2cc(OC)ccc2[nH]c1=O)C(=O)COc1ccccc1 | 93.3 | . | 39.1* | 103.7 | .
C=CCn1c(O)c(C2=c3ccccc3=NC2=O)s/c1=N/c1nccs1 | 65.8 | 26.9 | 23.2* | 41.7* | 27.7
O=C(C1CC1)N1CCc2cc(Br)cc(S(=O)(=O)N3CCCCCC3)c21 | 97.5 | 76.7 | 37.1* | 82.8 | 75.2
CC(C)CCC(O)(CCC(C)C)C(=O)NN1CCCCC1 | . | 81.8 | . | . | 77.0
CC(=O)N(C)c1ccc(OCC(O)Cn2c3ccc(Cl)cc3c3cc(Cl)ccc32)cc1 (stereo not drawn) | . | 1.8* | . | . | 2.8*
CCCc1cc(-c2nc(N)ncc2-c2ccc3c(c2)OCCCO3)c(O)cc1OC | 39.4 | 21.7 | 28.1* | 95.2 | 26.1
Cc1onc(-c2ccccc2Cl)c1C(=O)N1CCN(c2ccccc2)CC1 | 99.2 | 64.7 | 19.7* | 93.0 | 69.7
CC(=O)c1c(C)[nH]c(C(=O)OCC(=O)Nc2ccc(Cl)cc2[N+](=O)[O-])c1C | . | 17.5 | . | . | 28.2
CC1=NC(=O)C(N=Nc2cccc3ccccc23)N1c1ccccc1 (stereo not drawn) | 93.8 | . | 85.2 | 95.8 | .
COc1ccc(OCCNC(=O)c2ccccc2OCC(=O)Nc2ccc(NC(C)=O)cc2)cc1 | . | 78.3 | . | . | 80.7
COc1ccccc1N1CCN(C(=O)c2cc(-c3ccc(C)cc3)on2)CC1 | 105.6 | 87.5 | 96.2 | 104.8 | 84.6
CCCCn1c(/N=C/c2c[nH]c3ccccc23)nc2ccccc21 | 60.4 | 48.5 | 1.9* | 83.4 | 31.8
COC(=O)C1CCN(c2nc3ccccc3nc2C(C#N)C(=O)NCCc2ccccc2)CC1 (stereo not drawn) | 64.4 | 74.0 | 56.7 | 81.5 | 65.9
CN1CCc2c(sc3c2c(=O)n(-c2ccccc2)c2nnc(SCc4ccccc4F)n32)C1 | 92.8 | . | 91.7 | 98.6 | .
Cc1ccc(Nc2cc(C)nc3nnnn23)cc1 | 95.2 | 96.8 | 97.2 | 101.1 | 103.3
COc1ccc(CNC(=O)c2c(N)n(CCCN3CCOCC3)c3nc4ccccc4nc23)cc1 | 7.0* | 1.7* | 1.2* | 92.3 | 1.4*
O=C(Nc1ccc(-c2nc3ccc(NC(=O)c4cccs4)cc3[nH]2)cc1)c1cccs1 | 4.1* | 88.6 | 3.1* | 41.3* | 75.9
CCN1CCN(C(=O)C2CCN(Cc3nc(-c4ccc(Cl)cc4)oc3C)CC2)CC1 | 81.8 | . | 106.3 | 87.5 | .
CC(=O)Nc1cccc(C(=O)/C=C/c2ccc(Br)cc2)c1 | . | 1.3* | . | . | 1.5*
COc1ccc(OCCSc2nnc(C)n2-c2ccccc2)cc1 | 86.1 | 95.9 | 32.3* | 100.5 | 78.9
O=C(NNC(=O)c1cccnc1SCc1cccc([N+](=O)[O-])c1)c1ccccn1 | . | 10.1 | . | . | 6.0*
CCOC(=O)c1ccccc1NC(=O)c1c(O)c2ccccc2n(CC)c1=O | 110.6 | 72.7 | 40.0* | 101.9 | 69.3
SMILES | HUVEC inhibit | HCT116 PTEN-null | H69AR inhibit | Lung fibro prol | bCat KO growth
CC(C)C1C(C#N)=C(N)Oc2n[nH]c(-c3ccc4ccccc4c3)c21 (stereo not drawn) | 39.9 | 25.4 | 15.8* | 61.5 | 24.8
O=c1[nH]c2cc3c(cc2cc1CN(CC1CCCO1)S(=O)(=O)c1ccc(Cl)cc1)OCCO3 (stereo not drawn) | 73.8 | 7.2 | 11.9* | 95.4 | 14.8
CCOc1cccc2cc(-c3cn4cc(C)ccc4n3)c(=O)oc12 | 91.7 | 1.3* | . | 24.2* | 1.1*
COc1cc(/C=N\n2cnnc2)ccc1OCC(=O)Nc1ccc(C)cc1 | 90.4 | 75.8 | 84.2 | 93.7 | 89.1
Cc1cccc(Nc2nc(NCc3ccco3)nc(N3CCOCC3)n2)c1 | 7.9* | 12.7 | 52.9 | 83.8 | 12.2
O=C1C=C(NCCN2CCOCC2)C(=O)c2cnccc21 | . | 1.9* | . | . | 1.8*
CC(=O)OCCNc1cc(Sc2nc3ccccc3[nH]2)c2nonc2c1[N+](=O)[O-] | . | 1.5* | . | . | 1.6*
COc1cccc(C2=CC(c3ccc(N(C)C)cc3)n3nnnc3N2)c1 (stereo not drawn) | 74.6 | 22.6 | 14.9* | 89.0 | 20.2
COc1ccc(NC(=O)CSc2nnc(C3CC3)n2-c2ccccc2)cc1 | 91.2 | 96.2 | 93.9 | 94.7 | 92.5
COC(=O)c1ccc2nc(Nc3nc4ccc(F)cc4s3)sc2c1 | . | 87.2 | . | . | 81.8
O=C(Nc1ccc2c(c1)OCCO2)c1ccc(Cl)c([N+](=O)[O-])c1 | . | 65.8 | . | . | 50.8
O=C(c1cccc(F)c1)N1CCCN(C(=O)c2cccc(F)c2)CC1 | . | 98.5 | . | . | 94.1
CN(C)CCCN1c2ccccc2Sc2ccccc21 | 90.1 | 54.3 | 57.0 | 90.1 | 64.1
O=C(c1ccco1)N1c2ccccc2Sc2ccccc21 | . | 64.8 | . | . | 69.2
Cc1ccc(-c2nnn(CC(=O)N(CC(=O)NC3CCCC3)c3ccc(F)c(Cl)c3)n2)o1 | 52.5 | 62.9 | 7.8* | 83.1 | 72.5
O=C(NCCN1CCOCC1)c1cc2cc(Cl)cc(Cl)c2oc1=O | 78.8 | . | 79.8 | 101.3 | .
COc1ccc(-c2cc(C(F)(F)F)nc(-n3ccnc3C)n2)cc1 | . | 61.7 | . | . | 68.2
CCOC(=O)C1=C(C)N(CC(C)C)C(=O)/C1=C\c1ccc(OCC(=O)Nc2ccccc2)cc1 | . | . | . | . | 97.7
c1ccc(C(CN2CCOCC2)c2ccccc2)cc1 | 99.8 | 80.8 | 91.0 | 98.4 | 84.1
O=C(c1ccc(F)cc1)C(CN1CCOCC1)c1ccccc1 (stereo not drawn) | 51.2 | 1.6* | 91.2 | 25.3* | 1.6*
OCCN1CCN(C2Cc3cc(Cl)ccc3Sc3ccc(Cl)cc32)CC1 (stereo not drawn) (tested in a mixture with another compound) | 2.4* | 43.9 | 8.9* | 91.7 | 32.8
COCn1ccnc1C(O)(c1ccc(OC)cc1)c1ccc(OC)cc1 | . | 106.9 | . | . | 95.9
COc1ccc(-c2csc(Nc3ncccc3C)n2)cc1OC | 83.9 | 101.7 | 78.2 | 109.3 | 102.0
O=C(NC(c1ccccc1)c1ccccc1)C1CCCN(S(=O)(=O)c2cnc[nH]2)C1 (stereo not drawn) | 101.6 | 90.6 | 89.3 | 99.7 | 92.3
CCc1ccc2c(CN(CC)Cc3nc4ccccc4c(=O)[nH]3)cc(=O)oc2c1 | 82.9 | 64.2 | 35.8* | 90.1 | 65.5
SMILES | HUVEC inhibit | HCT116 PTEN-null | H69AR inhibit | Lung fibro prol | bCat KO growth
Cc1[nH]nc2c1C(c1ccoc1)C(C#N)=C(N)O2 (stereo not drawn) | 92.1 | 82.3 | 97.0 | 99.6 | 96.3
CSc1ccccc1OC1CCN(Cc2ccccc2)CC1 | . | 61.2 | . | . | 53.9
CC(C)(C)c1ccc(Cn2nnc3c(=O)[nH]c(C4CCCN(C(=O)Cc5cccs5)C4)nc32)cc1 (stereo not drawn) | 76.8 | 41.0 | 16.8* | 96.1 | 80.7
CCCCn1c(=N)n(CCOc2ccc(C)cc2)c2ccccc21 | . | 1.9* | . | . | 1.9*
C=COCCNC(=O)Nc1ccc(Cl)c(Cl)c1 | . | 79.3 | . | . | 82.6
COc1ccc(-n2c(C)cc(-c3csc(NC(=O)c4ccc(S(=O)(=O)N(C)C)cc4)n3)c2C)cc1 | . | 90.2 | . | . | 95.7
O=C1/C(=C/c2cccnc2)CCC/C1=C\c1cccnc1 | . | 1.1* | . | . | 1.9*
CCC(c1nnnn1C1CCCCC1)N(Cc1ccco1)Cc1cc2ccc(OC)cc2[nH]c1=O (stereo not drawn) | 53.0 | 18.2 | 15.0* | 92.8 | 3.0*

Source: PubChem (SRMLSC)
